ChEMBL document CHEMBL1134840, “Synthesis and antiviral activity of novel acyclic nucleoside analogues of 5-(1-azido-2-haloethyl)uracils” (J Med Chem, 2001)

How the values were obtained:
[1] = system: Human betaherpesvirus 5; assay: Antiviral activity against human cytomegalovirus; format: functional, organism-based
Outline: (§1)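 CPE inhibition and plaque reduction assays in human foreskin fibroblast (HFF) or Vero cells, run under the NIH Antiviral Research Branch program. Virus strains: HCMV AD-169, HSV-2 MS, VZV Ellen. Acyclovir or ganciclovir served as reference drug.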

[2] = Cytotoxicity against human foreskin fibroblast cell proliferation; format: cell-based; conditions: human foreskin fibroblast cells (proliferating)
Outline: (§2)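 Proliferating HFF cells; growth inhibition expressed as IC50. Compounds tested up to top concentrations of 130–310 μM.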

[3] = Inhibitory activity against human foreskin fibroblast cell proliferation; format: functional, cell-based; outline: as §2
[4] = In vitro cytotoxicity against stationary phase vero cells; format: cell-based; conditions: chlorocebus sabaeus
Outline: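 Stationary-phase Vero cells; cytotoxicity read by MTT assay and expressed as CC50. Compounds tested up to top concentrations of 260–620 μM.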

[5] = In vitro cytotoxicity against stationary phase human foreskin fibroblast cells; format: cell-based
Outline: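 Stationary-phase HFF cells; cytotoxicity read by neutral red uptake and expressed as CC50. Compounds tested up to top concentrations of 240–340 μM.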

[6] = system: Human alphaherpesvirus 3; assay: In vitro antiviral activity against Varicella zoster virus; format: functional, organism-based; outline: as §1
[7] = system: Anas sp.; assay: (§3) In vitro antiviral activity against duck hepatitis B virus (DHBV); format: functional, organism-based
Outline: (§4)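 Virus replication inhibition measured in primary hepatocyte cultures prepared from congenitally DHBV-infected ducks.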

[8] = system: Human alphaherpesvirus 2; assay: In vitro antiviral activity against Herpes simplex virus type 2; format: functional, organism-based; outline: as §1
[9] = system: Human alphaherpesvirus 1; assay: In vitro antiviral activity against Herpes simplex virus type 1; format: functional, organism-based
Outline: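 HSV-1 strains tested: KOS and E-377 (both TK+), and the TK-deficient mutant KOSSB in Vero cells. E-377 was assayed by CPE inhibition and plaque reduction under the NIH program. Acyclovir or ganciclovir served as reference.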

[10] = system: Hepatitis B virus; assay: as §3; format: functional, organism-based; outline: as §4

Row | SMILES | IC50 [3] [µM] | CC50 [4] [µM] | CC50 [5] [µM] | further results
1 | [N-]=[N+]=NC(CI)c1cn(CCC(CO)CO)c(=O)[nH]c1=O (configuration not stated) | > 310 |  |  | EC50 [1]: 14.4 µM; IC50 [2]: > 260 µM
2 | [N-]=[N+]=NC(CCl)c1cn(CCC(CO)CO)c(=O)[nH]c1=O (configuration not stated) | > 310 | > 260 | > 240 | 
3 | [N-]=[N+]=NC(CI)c1cn(COC(CO)CO)c(=O)[nH]c1=O (configuration not stated) | > 130 | > 260 | > 240 | EC50 [6]: 2.4 µM
4 | [N-]=[N+]=NC(CBr)c1cn(COC(CO)CO)c(=O)[nH]c1=O (configuration not stated) | > 130 | > 260 | > 240 | 
5 | [N-]=[N+]=NC(CI)c1cn(COCCO)c(=O)[nH]c1=O (configuration not stated) | > 130 | > 260 | > 240 | 
6 | [N-]=[N+]=NC(CBr)c1cn(COCCO)c(=O)[nH]c1=O (configuration not stated) | > 130 | > 260 | > 240 | 
7 | [N-]=[N+]=NC(CCl)c1cn([C@H]2C[C@H](O)[C@@H](CO)O2)c(=O)[nH]c1=O (some centres not stated) |  |  |  | EC50 [7]: 15 µM; EC50 [6]: 4.5 µM; EC50 [8]: 2.9 µM; EC50 [9]: 0.06 µM
8 | [N-]=[N+]=NC(CBr)c1cn([C@H]2C[C@H](O)[C@@H](CO)O2)c(=O)[nH]c1=O (some centres not stated) |  |  |  | EC50 [7]: 2.6 µM
9 | [N-]=[N+]=NC(CCl)c1cn([C@@H]2O[C@H](CO)[C@@H](O)[C@@H]2O)c(=O)[nH]c1=O (some centres not stated) |  |  |  | EC50 [1]: 1.45 µM; EC50 [6]: 0.08 µM; EC50 [9]: 0.46 µM
10 | [N-]=[N+]=NC(CCl)c1cn(COC(CO)CO)c(=O)[nH]c1=O (configuration not stated) | > 130 | > 260 | > 240 | 
11 | [N-]=[N+]=NC(CCl)c1cn(COCCO)c(=O)[nH]c1=O (configuration not stated) | > 130 | > 260 | > 240 | 
12 | [N-]=[N+]=NC(CBr)c1cn(CCC(CO)CO)c(=O)[nH]c1=O (configuration not stated) | > 270 | > 260 | > 240 | EC50 [1]: 2.7 µM
13 | Nc1nc2c(ncn2COCCO)c(=O)[nH]1 [ACYCLOVIR] |  |  |  | EC50 [6]: 2.6 µM
14 | Nc1nc2c(ncn2COC(CO)CO)c(=O)[nH]1 [GANCICLOVIR] | 156 |  |  | EC50 [1]: 0.23 µM; EC50 [10]: 4 µM
15 | Nc1nc(O)c2ncn(CCC(CO)CO)c2n1 [PENCICLOVIR] |  |  |  | EC50 [10]: 0.7 µM
